# Calls of active or inactive are those of the source. The calls are words filed in the database; no cut-off is given here.
# Columns and labels:
# HL-60 [1] = assay: Antiproliferative activity against human HL60 cells after 72 hrs by MTT assay; assay type: functional, cell-based; settings: HL-60, 72 h
# Outline: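 HL-60 cells seeded at 1 × 10^4 cells/well, exposed to 2-fold serial dilutions with paclitaxel as positive control, 72 h at 37 °C. MTT (5 mg/mL in PBS) added for 2 h at 37 °C. Formazan dissolved overnight at 37 °C in 10% SDS/45% dimethylformamide, absorbance read at 570 nm. n = 3 independent experiments, two technical replicates each.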
# HL-60 [2] = assay: Cell cycle arrest in human HL60 cells assessed as accumulation at G1 phase at 1 uM after 18 hrs by propidium iodide staining based flow cytometry (reference value: 51%); assay type: functional
# Outline: (§1)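 HL-60 cells seeded at 1 × 10^5 cells/well, exposed to 1 μM compound for 18 h at 37 °C. Stained 30 min in the dark with propidium iodide (0.05 mg/mL in 0.1% sodium citrate, 0.1% Triton X-100, 100 μg/mL RNase), then DNA content read by flow cytometry. Reported as % cells in each phase; n = 2 replicates from a single experiment.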
# HL-60 [3] = assay: Cell cycle arrest in human HL60 cells assessed as accumulation at S phase at 1 uM after 18 hrs by propidium iodide staining based flow cytometry (reference value: 27%); assay type: functional; outline: as §1
# HL-60 [4] = assay: Cell cycle arrest in human HL60 cells assessed as accumulation at G2/M phase at 1 uM after 18 hrs by propidium iodide staining based flow cytometry (reference value: 22%); assay type: functional; outline: as §1
# Sus scrofa [5] = organism: Sus scrofa; assay: Induction of porcine tubulin polymerization assessed as microtubule stabilization at 27 uM measured at 1 min interval over 100 mins
# Outline: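 Fluorescence-based in vitro assay with purified porcine brain tubulin, run without microtubule-associated proteins and with glycerol omitted from the polymerization buffer. Compound at 27 μM final, with tubulin buffer added just before reading. Kinetic read at 37 °C, λex 360/λem 450 nm, every 1 min for 100 min. n = 3 replicates from a single preparation.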
# Sus scrofa [6] = organism: Sus scrofa; assay: Induction of porcine tubulin polymerization assessed as microtubule stabilization at 2.8 uM measured at 1 min interval over 100 mins
# Outline: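 Fluorescence-based assay with purified porcine brain tubulin, no microtubule-associated proteins, glycerol omitted from polymerization buffer. Compound at 2.8 μM final, paclitaxel 2.8 μM as positive control, vehicle control. Tubulin buffer added immediately before reading. Kinetic read at 37 °C, λex 360/λem 450 nm, every 1 min for 100 min. n = 3 replicates, single preparation.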
SMILES,IC50 (HL-60 [1]),Activity (HL-60 [2]),Activity (HL-60 [3]),Activity (HL-60 [4]),Activity (Sus scrofa [5]),Activity (Sus scrofa [6])
C=C1C[C@@H]2C/C=C/C(=O)C/C(C)=C\C=C\C(=O)O[C@H](C=O)C/C(C)=C/[C@H](C1)O2,240 nM,17%,29%,54%,inactive,
CC(=O)O[C@H]1C(=O)[C@@]2(C)[C@H]([C@H](OC(=O)c3ccccc3)[C@]3(O)C[C@H](OC(=O)[C@H](O)[C@@H](NC(=O)c4ccccc4)c4ccccc4)C(C)=C1C3(C)C)[C@]1(OC(C)=O)CO[C@@H]1C[C@@H]2O [PACLITAXEL],,18%,24%,58%,,Active
C=C1C[C@@H]2CCCC(=O)C/C(C)=C\C=C\C(=O)O[C@H]([C@H](O)NC(=O)/C=C\C=C\C)C/C(C)=C/[C@H](C1)O2,300 nM,44%,25%,30%,inactive,
C=C1C[C@@H]2C/C=C/C(=O)C/C(C)=C\C=C\C(=O)O[C@H]([C@H](O)NC(=O)/C=C\C=C\C)C/C(C)=C/[C@H](C1)O2 [ZAMPANOLIDE],3.2 nM,18%,28%,54%,,Active
C=C1C[C@@H]2C/C=C/C(=O)C/C(C)=C\C=C\C(=O)O[C@H]([C@H](O)NC(=O)/C=C/C=C\C)C/C(C)=C/[C@H](C1)O2,5.3 nM,19%,26%,55%,,Active
C=C1C[C@@H]2C/C=C/C(=O)C/C(C)=C/C=C/C(=O)O[C@H]([C@H](O)NC(=O)/C=C\C=C\C)C/C(C)=C/[C@H](C1)O2,3.3 nM,16%,30%,54%,,Active

# Source: ChEMBL document CHEMBL4266029, “Zampanolides B-E from the Marine Sponge Cacospongia mycofijiensis: Potent Cytotoxic Macrolides with Microtubule-Stabilizing Activity” (J Nat Prod, 2018)
